Legend:
Tubulin beta-1 chain = Tubulin beta-1 chain (Homo sapiens, UniProt Q9H4B7); test: Percent inhibition of tubulin polymerization at 0.3 uM concentration; assay type: functional
[1] = Concentration required to inhibit tumor cell growth in KB-3-1 cells; assay type: functional, cell-based, Homo sapiens
How it was run: (§1)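 Cytotoxicity was measured in paclitaxel-sensitive KB-3-1 cells and in KB-8-5 and KB-V1 cells, which express moderate and high P-glycoprotein respectively. Result is the average IC50 (nM) ± SEM; SEM is omitted where it is below 10% of the average.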

KB [2] = test: Concentration required to inhibit tumor cell growth in KB-8-5 cells; assay type: functional, cell-based, Homo sapiens; how it was run: as §1
KB [3] = test: Concentration required to inhibit tumor cell growth in KB-V1 cells; assay type: functional, cell-based; settings: Homo sapiens; how it was run: as §1

Sequence of Tubulin beta-1 chain (Q9H4B7 whole entry): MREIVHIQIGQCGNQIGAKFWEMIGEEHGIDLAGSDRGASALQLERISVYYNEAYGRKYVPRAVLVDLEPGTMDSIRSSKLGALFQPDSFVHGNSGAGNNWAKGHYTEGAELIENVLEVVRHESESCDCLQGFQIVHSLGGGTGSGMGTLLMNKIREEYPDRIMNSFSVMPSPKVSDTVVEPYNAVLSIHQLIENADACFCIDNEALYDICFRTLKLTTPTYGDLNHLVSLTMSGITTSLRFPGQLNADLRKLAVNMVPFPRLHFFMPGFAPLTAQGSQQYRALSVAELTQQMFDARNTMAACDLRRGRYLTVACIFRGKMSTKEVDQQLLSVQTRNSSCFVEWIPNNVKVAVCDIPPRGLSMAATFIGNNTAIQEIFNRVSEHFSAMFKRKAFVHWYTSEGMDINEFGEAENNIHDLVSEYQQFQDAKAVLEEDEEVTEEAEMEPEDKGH

Structure (SMILES)	inhibition (Tubulin beta-1 chain)	IC50 ([1]; Homo sapiens, KB 3-1)	IC50 (KB [2]; Homo sapiens, KB)	IC50 (KB [3])	IC50 ([1]; kb 3-1)	IC50 (KB [2]; kb)
C/C(=C\[C@H](C(C)C)N(C)C(=O)[C@@H](NC(=O)[C@@H](C(C)(C)c1ccccc1)S(C)(=O)=O)C(C)(C)C)C(=O)O	80%	1.75 µM	2.11 µM	> 3 µM	–	–
CC[C@H](C(=O)N[C@H](C(=O)N(C)[C@H](/C=C(\C)C(=O)O)C(C)C)C(C)(C)C)C(C)(C)c1ccccc1	54%	0.912 µM	1.2 µM	5.25 µM	–	–
CN[C@H](C(=O)N[C@H](C(=O)N(C)[C@H](/C=C(\C)C(=O)O)C(C)C)C(C)(C)C)C1(c2ccccc2)CCCCC1	5%	0.204 µM	0.363 µM	> 3 µM	–	–
CC[C@H](NC(=O)[C@@H](NC)C(C)(C)c1ccccc1)C(=O)N(C)[C@H](/C=C(\C)C(=O)O)C(C)C	73%	0.048 µM	0.07 µM	1.06 µM	–	–
CNCC(=O)N[C@H](C(=O)N[C@H](C(=O)N(C)[C@H](/C=C(\C)C(=O)O)C(C)C)C(C)(C)C)C(C)(C)c1ccccc1	4%	1.4 µM	2.12 µM	> 3 µM	–	–
C/C(=C\[C@H](C(C)C)N(C)C(=O)[C@@H](NC(=O)[C@H](Cc1ccccc1)C(C)(C)c1ccccc1)C(C)(C)C)C(=O)O	46%	1.69 µM	2.25 µM	> 6 µM	–	–
C/C(=C\[C@H](C(C)C)N(C)C(=O)[C@@H](NC(=O)[C@@H](NCC(=O)O)C(C)(C)c1ccccc1)C(C)(C)C)C(=O)O	35%	> 3 µM	> 3 µM	> 3 µM	–	–
CN[C@H](C(=O)N[C@H](C(=O)N(C)[C@H](/C=C(\C)C(=O)O)Cc1ccccc1)C(C)(C)C)C(C)(C)c1ccccc1	44%	0.479 µM	1.32 µM	> 3 µM	–	–
C/C(=C\[C@H](C(C)C)N(C)C(=O)[C@@H](NC(=O)CC(C)(C)c1ccccc1)C(C)(C)C)C(=O)O	21%	> 3 µM	> 3 µM	> 3 µM	–	–
CN[C@H](C(=O)N[C@H](C(=O)N(C)[C@H](/C=C(\C)C(=O)O)C(C)C)C(C)(C)C)[C@H](C)c1ccccc1	77%	0.438 µM	0.584 µM	> 3 µM	–	–
C=CC[C@H](C(=O)N[C@H](C(=O)N(C)[C@H](/C=C(\C)C(=O)O)C(C)C)C(C)(C)C)C(C)(C)c1ccccc1	63%	1.15 µM	1.2 µM	> 6 µM	–	–
CN[C@H](C(=O)N[C@H](C(=O)N(C)[C@H](/C=C(\C)C(=O)NCCc1ccccc1)C(C)C)C(C)(C)C)C(C)(C)c1ccccc1	72%	0.163 µM	0.226 µM	1.77 µM	–	–
CN[C@H](C(=O)N[C@H](C(=O)N(C)[C@H](/C=C(\C)C(=O)O)C(C)C)C(C)(C)C)C(C)(C)C	43%	0.114 µM	0.18 µM	> 3 µM	–	–
C/C(=C\[C@H](C(C)C)N(C)C(=O)[C@@H](NC(=O)[C@@H](N)C(C)(C)c1ccccc1)C(C)(C)C)C(=O)O (stereo in doubt; 20) [listing 1 of 2 here]	–	–	–	> 3 µM	0.427 µM	0.55 µM
CN[C@H](C(=O)N[C@H](C(=O)N(C)[C@H](/C=C(\C)C(=O)O)C(C)C)C(C)(C)C)C(C)(C)c1ccc(-c2ccccc2)cc1	86%	0.0032 µM	0.0068 µM	0.177 µM	–	–
CN[C@H](C(=O)N[C@H](C(=O)N(C)[C@H](/C=C(\C)C(=O)NCc1ccc(-c2ccccc2)cc1)C(C)C)C(C)(C)C)C(C)(C)c1ccccc1	11%	0.667 µM	1.68 µM	> 3 µM	–	–
C/C(=C\[C@H](C(C)C)N(C)C(=O)[C@@H](NC(=O)[C@@H](N1CCCC1)C(C)(C)c1ccccc1)C(C)(C)C)C(=O)O	83%	0.075 µM	0.158 µM	> 3 µM	–	–
CN[C@H](C(=O)N[C@@H](Cc1ccccc1)C(=O)N(C)[C@H](/C=C(\C)C(=O)O)C(C)C)C(C)(C)c1ccccc1	40%	1.32 µM	2.4 µM	> 3 µM	–	–

Structure (SMILES)	inhibition (Tubulin beta-1 chain)	IC50 ([1]; Homo sapiens, KB 3-1)	IC50 (KB [2]; Homo sapiens, KB)	IC50 (KB [3])	IC50 ([1]; kb 3-1)	IC50 (KB [2]; kb)
CCC[C@H](NC(=O)[C@@H](NC)C(C)(C)c1ccccc1)C(=O)N(C)[C@H](/C=C(\C)C(=O)O)C(C)C	51%	0.015 µM	0.019 µM	0.575 µM	–	–
CN[C@H](C(=O)N[C@H](C(=O)N(C)[C@H](/C=C(\C)C(=O)NO)C(C)C)C(C)(C)C)C(C)(C)c1ccccc1	75%	0.039 µM	0.227 µM	> 3 µM	–	–
CN[C@H](C(=O)N(C)[C@H](C(=O)N(C)[C@H](/C=C(\C)C(=O)O)C(C)C)C(C)(C)C)C(C)(C)c1ccccc1	4%	> 3 µM	> 3 µM	> 3 µM	–	–
C/C(=C\[C@H](C(C)C)N(C)C(=O)[C@@H](NC(=O)[C@@H](O)C(C)(C)c1ccccc1)C(C)(C)C)C(=O)O	21%	> 3 µM	> 3 µM	> 3 µM	–	–
CN[C@H](C(=O)N[C@@H](C)C(=O)N(C)[C@H](/C=C(\C)C(=O)O)C(C)C)C(C)(C)c1ccccc1	8%	0.381 µM	0.902 µM	> 3 µM	–	–
CN[C@H](C(=O)N[C@H](C(=O)N(C)[C@H](/C=C(\C)C(=O)O)C(C)C)C(C)(C)C)C1(c2ccccc2)CC1	99%	0.027 µM	0.057 µM	1.66 µM	–	–
C/C(=C\[C@H](C(C)C)N(C)C(=O)[C@@H](NC(=O)[C@@H](NCCO)C(C)(C)c1ccccc1)C(C)(C)C)C(=O)O	90%	0.183 µM	0.616 µM	> 3 µM	–	–
CNC(=O)CN[C@H](C(=O)N[C@H](C(=O)N(C)[C@H](/C=C(\C)C(=O)O)C(C)C)C(C)(C)C)C(C)(C)c1ccccc1	0%	> 3 µM	> 3 µM	> 3 µM	–	–
CCCCCC(C)(C)[C@H](NC)C(=O)N[C@H](C(=O)N(C)[C@H](/C=C(\C)C(=O)O)C(C)C)C(C)(C)C	72%	0.009 µM	0.019 µM	0.513 µM	–	–
CN[C@@H](Cc1ccccc1)C(=O)N[C@H](C(=O)N(C)[C@H](/C=C(\C)C(=O)O)C(C)C)C(C)(C)C	66%	0.603 µM	0.646 µM	> 3 µM	–	–
C/C(=C\[C@H](C(C)C)N(C)C(=O)[C@@H](NC(=O)[C@@H](N)C(C)(C)c1ccccc1)C(C)(C)C)C(=O)O (stereo in doubt; 20) [listing 2 of 2 here]	95%	–	–	–	–	–
CS[C@@H](C(=O)N[C@H](C(=O)N(C)[C@H](/C=C(\C)C(=O)O)C(C)C)C(C)(C)C)C(C)(C)c1ccccc1	79%	0.691 µM	1.15 µM	> 6 µM	–	–
CCN(C(=O)[C@@H](NC(=O)[C@@H](NC)C(C)(C)c1ccccc1)C(C)(C)C)[C@H](/C=C(\C)C(=O)O)C(C)C	11%	0.109 µM	0.197 µM	> 3 µM	–	–
CCN[C@H](C(=O)N[C@H](C(=O)N(C)[C@H](/C=C(\C)C(=O)O)C(C)C)C(C)(C)C)C(C)(C)c1ccccc1	96%	0.0016 µM	0.0024 µM	0.114 µM	–	–
CCC(CC)(c1ccccc1)[C@H](NC)C(=O)N[C@H](C(=O)N(C)[C@H](/C=C(\C)C(=O)O)C(C)C)C(C)(C)C	86%	0.0085 µM	0.018 µM	0.479 µM	–	–
CO[C@H](C(=O)N[C@H](C(=O)N(C)[C@H](/C=C(\C)C(=O)O)C(C)C)C(C)(C)C)C(C)(C)c1ccccc1	54%	1.42 µM	1.23 µM	> 3 µM	–	–
CN[C@H](C(=O)N[C@H](C(=O)N(C)[C@H](/C=C(\C)C(=O)O)C(C)C)C(C)(C)C)C(C)(C)Cc1ccccc1	87%	0.003 µM	0.006 µM	0.219 µM	–	–
C/C(=C\[C@H](C(C)C)N(C)C(=O)[C@@H](NC(=O)[C@@H](N)C(C)(C)c1ccccc1)C(C)(C)C)C(=O)O (stereo in doubt; 63)	49%	–	–	–	–	–

Reference: ChEMBL document CHEMBL1138753, “Synthesis and biological activity of analogues of the antimicrotubule agent N,beta,beta-trimethyl-L-phenylalanyl-N(1)-[(1S,2E)-3-carboxy-1-isopropylbut-2-enyl]- N(1),3-dimethyl-L-valinamide (HTI-286)” (J Med Chem, 2004)
